Experimental findings from ChEMBL document CHEMBL1821684, “A novel and efficient one-pot synthesis of symmetrical diamide (bis-amidate) prodrugs of acyclic nucleoside phosphonates and evaluation of their biological activities” (Eur J Med Chem, 2011) are described below.

A short description of series [1]: Antiproliferative activity against human HepG2 after 72 hrs by XTT assay. The class given is functional. The conditions noted are these: HepG. In short, it runs like this:
(§1)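 CCRF-CEM, HL-60 and HeLa S3 cells were grown in RPMI 1640 with 5% calf fetal serum, and Hep G2 cells in Eagle's MEM with 10% calf fetal serum. Cells were exposed to compound, and growth was ended 72 h after drug addition. Viability was then quantified by the XTT spectrophotometric assay.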

The subject of series [2] is HL-60. Put plainly: Antiproliferative activity against human HL60 after 72 hrs by XTT assay. It counts as functional, cell-based. The conditions noted are these: HL-60, 72 h. The method in brief:
as §1
A general note: Tetrazolium dyes change colour on reduction, which living cells bring about.

Series [3] in a line: Antiproliferative activity against human HeLaS3 after 72 hrs by XTT assay. The conditions noted are these: HeLa S3, 72 h. It counts as functional. The method in brief:
as §1

In series [4] the test system is CCRF-CEM. Put plainly: Antiproliferative activity against human CCRF-CEM after 72 hrs by XTT assay. It counts as functional, cell-based. In short, it runs like this: as §1
For series [5], the species on record is Mus musculus. Description: Immunomodulatory activity in C57BL/6 mouse peritoneal cells assessed as inhibition of LPS-induced NO production at 25 uM after 24 hrs by Griess reagent method. It counts as functional. The method in brief:
(§2)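 Peritoneal cells pooled from 4 female C57BL/6 mice (8–10 weeks) were seeded at 2 × 10^6 cells/mL in complete RPMI-1640 with 10% FBS, at 37 °C and 5% CO2. Compound was given alone or with IFN-γ (5000 pg/mL) or IFN-γ plus E. coli LPS (100 pg/mL) for 24 h. Supernatant nitrite was measured with Griess reagent (5 min, A540) against a nitrite calibration curve.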
(The Griess reaction detects nitrite, a stable product of nitric oxide.)

The species entered for series [6] is Mus musculus. Description: Immunostimulatory activity in C57BL/6 mouse peritoneal cells assessed as stimulation of LPS-induced NO production at 25 uM after 24 hrs by Griess reagent method. The class given is functional. In short, it runs like this:
as §2

For series [7], the system named is Human immunodeficiency virus 1. Description: Antiviral activity against HIV1 3B infected in human MT-2 cells assessed as reduction in virus-induced cytopathic effect after 5 days by luminescence assay. The class given is functional, organism-based. The conditions noted are these: Human immunodeficiency virus 1, 3B, MT2, 120 h. In short, it runs like this:
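MT-2 cells were kept below 0.6 × 10^6 cells/mL and infected in bulk with HIV-1 IIIB for 3 h at MOI 0.0055. They were seeded at 3 × 10^3 cells/well with 3-fold serial compound dilutions in triplicate, 0.5% DMSO final. After 5 days at 37 °C, cytopathic effect was read by CellTiter-Glo luminescence. EC50 came from non-linear regression of multiple data sets.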
For orientation: Damage to the host cells serves as the signal in cytopathic effect assays.

Series [8] in a line: Cytotoxicity against human MT2 cells assessed as inhibition of cell proliferation after 5 days by luminescence assay. The class given is cell-based. In short, it runs like this: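 Uninfected MT-2 cells at 3 × 10^3 cells/well were run on replicate plates alongside the antiviral assay, with 3-fold serial compound dilutions in triplicate and 0.5% DMSO final. After 5 days at 37 °C, viability was read by CellTiter-Glo luminescence. CC50 came from non-linear regression of multiple data sets.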

The source made the active and inactive calls. The rule behind the calls is not given here.

`CCOC(=O)[C@H](C)NP(=O)(COCCn1cnc2c(NC3CC3)nc(N)nc21)N[C@@H](C)C(=O)OCC` [RABACFOSADINE]: the IC50 is 1740 nM in series [1], 780 nM in series [2], 2150 nM in series [3] and 480 nM in series [4]. Moreover, in series [5], the inhibition entry is “inactive”. Moreover, the outcome in series [6] was inactive.
Take `C[C@H](Cn1cnc2c(N)nc(F)nc21)OCP(=O)(O)O`: the EC50 in series [7] is more than 85300 nM. Moreover, the 50% cytotoxic concentration (CC50) at 120 h in series [8] is more than 100000 nM.
Take `Nc1nc(NC2CC2)c2ncn(C[C@@H](CF)OCP(=O)(O)O)c2n1`: the 50% effective concentration (EC50) in series [7] amounted to 13200 nM. Besides, the CC50 at 120 h in series [8] was more than 100000 nM.
Consider `CCOC(=O)[C@H](C)NP(=O)(COCCn1cnc2c(NC3CCCCCCC3)nc(N)nc21)N[C@@H](C)C(=O)OCC`, for which the inhibition entry in series [5] is “inactive”. Further, in series [6], the result was inactive.
For `CCOC(=O)[C@H](C)NP(=O)(CO[C@H](C)Cn1cnc2c(N)nc(N)nc21)N[C@@H](C)C(=O)OCC`, the concentration giving a half-maximal response (EC50) in series [7] came out at 290 nM. The CC50 at 120 h in series [8] was more than 100000 nM. Moreover, the inhibition result in series [5] is “inactive”. The result in series [6] was inactive.
For `CCOC(=O)[C@H](C)NP(=O)(COCCn1cnc2c(=O)[nH]c(N)nc21)N[C@@H](C)C(=O)OCC`, the IC50 in series [1] worked out at 2320 nM; in series [2], 3020 nM; in series [3], 3940 nM; in series [4] it was 1220 nM. Moreover, in series [5], the inhibition result was “inactive”. In addition, in series [6], the outcome was inactive.
For `CCOC(=O)[C@H](C)NP(=O)(COCCOc1cc(N)nc(N)n1)N[C@@H](C)C(=O)OCC`, the EC50 in series [7] was 1130 nM. Besides, in series [8], the 50% cytotoxic concentration (CC50) at 120 h was found to be 73300 nM. In series [5], the inhibition result was “inactive”. The outcome in series [6] was inactive.
In the case of `CCOC(=O)[C@H](C)NP(=O)(CO[C@H](CF)Cn1cnc2c(N)ncnc21)N[C@@H](C)C(=O)OCC`, in series [7], the EC50 stood at 540 nM. In addition, in series [8], the cytotoxic concentration (CC50) at 120 h was more than 100000 nM. The inhibition entry in series [5] was “inactive”. Moreover, the result in series [6] was inactive.
For the compound `CCOC(=O)[C@H](C)NP(=O)(CO[C@H](C)Cn1cnc2c(N)nc(F)nc21)N[C@@H](C)C(=O)OCC`, the 50% effective concentration (EC50) in series [7] worked out at 5510 nM. For the same compound, in series [8], the half-maximal cytotoxic concentration (CC50) at 120 h was more than 100000 nM. Further, the inhibition result in series [5] is “inactive”. Also, in series [6], the outcome was inactive.
With `CCOC(=O)[C@H](C)NP(=O)(CO[C@H](CF)Cn1cnc2c(NC3CC3)nc(N)nc21)N[C@@H](C)C(=O)OCC`, the EC50 in series [7] came to 10700 nM. Further, the CC50 at 120 h in series [8] was more than 100000 nM. Also, the inhibition entry in series [5] was “inactive”. The result in series [6] was inactive.
Consider `C[C@H](Cn1cnc2c(N)nc(N)nc21)OCP(=O)(O)O`, for which the concentration for a half-maximal effect (EC50) in series [7] amounted to 940 nM. Besides, the cytotoxic concentration (CC50) at 120 h in series [8] is more than 100000 nM.

Usually IC50 stands for the concentration at which inhibition is half-maximal. The EC50 is the midpoint of the concentration-response curve. The term CC50 denotes the concentration at which the toxic effect on the cells reaches its halfway point.
